Screening results as filed in PubChem BioAssay.
Only some compounds are listed: those with a hit (about 2.5% of all), similar ones and a draw of the others.
NR2E3 ag-1 – NR2E3 (human) agonism; Q9Y5X4; GST-NR2E3/biotin-RetCOR TR-FRET, 1536-well; inhibition of corepressor binding, % at 4.78 µM; 320,000 tested, 0.12% active; AID 2300;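 active = percent inhibition above the cutoff of mean plus 3 SD of all tested compounds, set per screening campaign, cut at about 20% in these data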
Target sequence (Q9Y5X4 whole entry, looked up): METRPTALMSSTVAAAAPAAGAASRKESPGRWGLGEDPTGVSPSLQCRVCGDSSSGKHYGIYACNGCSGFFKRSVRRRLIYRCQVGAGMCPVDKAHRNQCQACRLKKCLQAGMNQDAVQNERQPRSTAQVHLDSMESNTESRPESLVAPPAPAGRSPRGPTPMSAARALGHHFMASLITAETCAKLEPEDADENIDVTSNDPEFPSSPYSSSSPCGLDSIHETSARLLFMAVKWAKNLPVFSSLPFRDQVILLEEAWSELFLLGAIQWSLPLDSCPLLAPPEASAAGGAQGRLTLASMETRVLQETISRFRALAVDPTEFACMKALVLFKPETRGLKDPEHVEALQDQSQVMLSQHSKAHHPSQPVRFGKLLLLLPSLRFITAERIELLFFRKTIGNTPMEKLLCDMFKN
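Test system – NR2E3–RetCOR corepressor complex · Quantity – NR2E3 fusion 1.35 nM · Buffer or medium – Tris pH 7.5 · Incubation – Compound–protein incubation for 5 h at 4 °C · Technique – TR-FRET, Eu(K)-anti-GST donor, streptavidin-D2 acceptor, ex 340, em 617/671 nm · Evaluation – percent inhibition of 671/617 nm emission ratio versus biotin and DMSO controls · Plate – 1536-well format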
GASC-1 inh – human JMJD2C demethylase inhibition; Q9H3R0; GST-JMJD2C(1-420) H3K9me3 demethylation, DELFIA europium; inhibition, % at 2.35 µM; 330,000 tested, 0.069% active; AID 2099;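 active = more than half of a compound's replicate wells show inhibition beyond 50%, single wells judged on their own value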;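 also: signal counts dimethyl H3K9 product captured on neutravidin plate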
ADAM10 inh – ADAM10 inhibition, QFRET primary screen. inhibition, % at 7 µM. O14672. AID 720582. recombinant ADAM10, EDANS/DABCYL FRET peptide cleavage, 3 h. 370,000 tested, 0.62% active;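 active = inhibition above a per-campaign cutoff equal to the mean of compounds falling between control-based bounds plus 3 SD, cut at about 20% in these data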
NR2E3 ag-2 – agonists of human NR2E3 nuclear receptor; inhibition of corepressor binding, % at 3.98 µM; CHO-S Gal4-NCOR/VP16-NR2E3 two-hybrid, luciferase; Q9Y5X4; AID 602229; 360,000 tested, 0.35% active;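 active = inhibition above the mean of all tested compounds plus 3 SD, cut at about 70% in these data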;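 also: higher means lower luciferase signal from less NR2E3 corepressor binding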
ADAM17 inh – ADAM17 inhibition, QFRET primary screen; P78536; recombinant ADAM17, EDANS/DABCYL FRET peptide cleavage; inhibition, % at 6.95 µM; 370,000 tested, 0.83% active; AID 720648;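 active = inhibition above the mean of compounds lying between control limits plus 3 SD, set per campaign, cut at about 8.5% in these data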
KLK7 zymogen act – activates the human kallikrein-7 zymogen; purified proKLK7, EDANS-DABCYL substrate fluorescence; 100% is mature enzyme control, 0% vehicle; P49862; 370,000 tested, 0.9% active; AID 652039; activation, % at 7 µM;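 active = activation above the mean of all tested compounds plus 3 SD, computed per campaign excluding outliers beyond control limits, cut at about 13% in these data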
Target sequence (P49862 whole entry, looked up): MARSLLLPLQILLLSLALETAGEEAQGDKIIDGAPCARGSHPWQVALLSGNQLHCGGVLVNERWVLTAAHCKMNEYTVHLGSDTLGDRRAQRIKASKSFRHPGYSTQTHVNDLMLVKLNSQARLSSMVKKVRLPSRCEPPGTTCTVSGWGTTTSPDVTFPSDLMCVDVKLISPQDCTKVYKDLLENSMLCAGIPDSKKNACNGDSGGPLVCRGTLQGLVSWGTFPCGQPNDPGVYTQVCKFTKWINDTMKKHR
ADAM10 confirm – human ADAM10 inhibition, confirmation; shares compounds with ADAM10 inh; ADAM10 QFRET peptide cleavage, EDANS fluorescence; inhibition, % at 6.95 µM; 2,100 tested, 1% active;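 active = inhibition above about 20% chosen separately for each screening run, limit read from the data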
ADAM17 counter – counter-screen for ADAM10 exosite inhibitors: inhibitors of human ADAM17; shares compounds with ADAM10 inh; ADAM17 QFRET peptide cleavage, EDANS fluorescence; inhibition, % at 6.95 µM; 2,100 tested, 0.5% active; AID 743214;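 active = mean triplicate inhibition above the solvent-only control wells' mean plus 3 SD, cut at about 12% in these data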
ADAM10 counter – ADAM10 inhibition, counter-screen for ADAM17 exosite hits. 2,900 tested, 47% active. inhibition, % at 6.95 µM. shares compounds with ADAM17 inh. recombinant ADAM10, EDANS/DABCYL FRET peptide cleavage, 3 h;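 active = mean inhibition over the triplicate runs exceeds the activity threshold set in the earlier primary screen, cut at about 20% in these data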
ADAM17 confirm – confirmation of inhibitors of human ADAM17; shares compounds with ADAM17 inh; recombinant ADAM17, EDANS/DABCYL QFRET peptide cleavage; inhibition, % at 6.95 µM; 2,900 tested, 65% active; AID 743257;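 active = mean inhibition across replicates above the hit cutoff set in the primary screen, cut at about 8.5% in these data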
Of the large screens only hits and unclear results are named; the others gave an inactive call (follow-up assays come after a bar, where shown).

Cc1cccn2c(=O)c3cc(C(=O)NC4CCCCCC4)sc3nc12	none
Cc1nn(C)cc1/C=N/NC(=O)CSc1ccccn1	none
Cc1ccc(C(=O)NCc2nnc(SCC(=O)NC(C)c3ccccc3)n2C)cc1 (stereo not drawn)	none
CCCOC(=O)CSC1=C(C#N)C(c2ccccc2OCC)C(C#N)C(=O)N1 (stereo not drawn)	none
Cc1ccc(C(=O)Nc2ccccc2C(=O)NCc2ccco2)cc1S(=O)(=O)N1CCCCC1	ADAM10 inh 25, ADAM17 inh 9.6 | ADAM10 confirm inactive | ADAM17 counter inactive | ADAM10 counter 35 | ADAM17 confirm 20
COc1cccc(CNn2c(-c3cccc(C)c3)nc3ccccc3c2=O)c1	ADAM10 inh 27 | ADAM10 confirm inactive | ADAM17 counter inactive
Cc1ccc(C(=O)C2=C(O)C(=O)N(CCN3CCOCC3)C2c2ccccn2)o1 (stereo not drawn)	none (no result: NR2E3 ag-1, ADAM10 inh, NR2E3 ag-2, ADAM17 inh, KLK7 zymogen act)
CCOC(=O)C1(C)CCCN(C(=O)c2cc(C#N)cs2)C1 (stereo not drawn)	none (no result: NR2E3 ag-1, GASC-1 inh)
Cc1ccc(OCCOC(=O)CN2C(=O)NC3(CCCC3)C2=O)cc1	none
Cc1cccn2c(=O)c3cc(C#N)c(=NC(=O)c4ccncc4)n(CCCOC(C)C)c3nc12	none
CCN(CC)C(=O)CC[C@@H]1CC[C@]2(CCCN(C(=O)C3CCCCC3)C2)O1	none (no result: NR2E3 ag-1, GASC-1 inh, NR2E3 ag-2)
NC(=O)COC(=O)c1ccc(Cl)c(S(=O)(=O)N(Cc2ccccc2)c2ccc(Cl)cc2)c1	ADAM10 inh 25.9, ADAM17 inh 10.3 | ADAM10 confirm inactive | ADAM17 counter inactive | ADAM10 counter 24.3 | ADAM17 confirm 13.6
COc1ccc(CCNc2ncnc3[nH]ncc23)cc1OC	none
CCOCCCNC(=O)C(c1ccc(OC)cc1)N(Cc1ccc2c(c1)OCO2)C(=O)c1ccccc1O (stereo not drawn)	none
COc1ccc(C(=O)N/N=C(\C)c2ccc3c(c2)C2C=CCC2C(c2ccccc2)N3)cc1 (stereo not drawn)	none (no result: ADAM10 inh, ADAM17 inh, KLK7 zymogen act)
CC(=O)Oc1ccc2ccccc2c1C(NC(=O)Cc1ccccc1)c1ccc(Cl)cc1 (stereo not drawn)	ADAM10 inh 22.1 | ADAM10 confirm inactive | ADAM17 counter inactive
Cc1cccc(NC(=S)N/N=C/c2ccc([N+](=O)[O-])s2)c1	ADAM10 inh 26, ADAM17 inh 13 | ADAM10 confirm inactive | ADAM17 counter inactive | ADAM10 counter 23 | ADAM17 confirm 15
C=CCNc1ncnc2c1ncn2[C@H]1CN(CCOC)C[C@@H](CO)O1	none (no result: NR2E3 ag-1, GASC-1 inh)
Cc1noc(C)c1COc1ccc(C(=O)OCc2nnc(-c3ccc(Cl)cc3)o2)cc1	ADAM10 inh 22, ADAM17 inh 12 | ADAM10 confirm inactive | ADAM17 counter inactive | ADAM10 counter 21 | ADAM17 confirm 14
C=C1C[C@@H]2C[C@@H]2CN(S(=O)(=O)c2ccc(C)cc2)[C@@H]1COCc1ccccc1	none (no result: NR2E3 ag-1, GASC-1 inh)
O=C(CSc1nnc(COc2ccccc2)n1-c1ccc(Cl)cc1)Nc1ccccc1-c1ccccc1	ADAM10 inh 28, ADAM17 inh 13 (no result: NR2E3 ag-1, GASC-1 inh, NR2E3 ag-2) | ADAM10 confirm inactive | ADAM17 counter inactive | ADAM10 counter inactive | ADAM17 confirm 14
CCOC(=O)C1=CCN(S(=O)(=O)c2ccccc2Cl)C1c1ccc(Cl)c(Cl)c1 (stereo not drawn)	ADAM10 inh 21, ADAM17 inh 15 (no result: NR2E3 ag-1, GASC-1 inh) | ADAM10 confirm inactive | ADAM17 counter inactive | ADAM10 counter inactive | ADAM17 confirm inactive
COCc1cn(-c2cccc(-c3noc4c3C(=O)N(CC(=O)N3CCOCC3)CC4)c2)nn1	none (no result: NR2E3 ag-1, GASC-1 inh, NR2E3 ag-2)
COc1ccc(-n2c(Cc3cccn3C)nnc2SCC(=O)Nc2ccc(Cl)cc2)cc1	ADAM10 inh 86 | ADAM10 confirm inactive | ADAM17 counter inactive
Cc1ccc(S(=O)(=O)Nc2ccc(SC(F)F)cc2)c(C)c1	ADAM10 inh 27, ADAM17 inh 11 | ADAM10 confirm inactive | ADAM17 counter inactive | ADAM10 counter 23 | ADAM17 confirm 11
COc1ccc(C(O)c2nc(-c3cccc(F)c3)cs2)cc1 (stereo not drawn)	ADAM17 inh 9.9 (no result: NR2E3 ag-1, GASC-1 inh) | ADAM10 counter inactive | ADAM17 confirm inactive
COC(=O)[C@]12C[C@H](CC(=O)NCc3ccc(OC)c(OC)c3)C(=O)N(Cc3cccc4ccccc34)C1=C[C@H](C1CCCC1)O[C@@H]2C	ADAM10 inh 24.1 (no result: NR2E3 ag-1, GASC-1 inh, NR2E3 ag-2) | ADAM10 confirm inactive | ADAM17 counter inactive
COc1ccc(NS(=O)(=O)c2cccc(N/C(=N\S(=O)(=O)c3ccccc3)c3ccc(F)cc3)c2)cc1	ADAM10 inh 21.3, ADAM17 inh 8.7 | ADAM10 confirm inactive | ADAM17 counter inactive | ADAM10 counter 23.7 | ADAM17 confirm 15.3
COCOCCn1cc(CN2CCS(=O)(=O)N(Cc3ccc(-c4ccc(Cl)c(Cl)c4)cc3)C(C(C)C)C2=O)nn1 (stereo not drawn)	ADAM10 inh 27, ADAM17 inh 9.1 (no result: NR2E3 ag-1, GASC-1 inh) | ADAM10 confirm inactive | ADAM17 counter inactive | ADAM10 counter 28 | ADAM17 confirm 20
CCCOc1ccc(C2C(C(=O)c3ccco3)=C(O)C(=O)N2CCCn2ccnc2)cc1 (stereo not drawn)	none
Cc1ccc(S(=O)(=O)N(C)C[C@H]2Oc3cc(Br)ccc3S(=O)(=O)N([C@H](C)CO)C[C@H]2C)cc1	ADAM10 inh 31, ADAM17 inh 17 (no result: NR2E3 ag-1, GASC-1 inh) | ADAM10 confirm inactive | ADAM17 counter inactive | ADAM10 counter inactive | ADAM17 confirm inactive
CC(C)NC(=O)C1(C)CN(S(C)(=O)=O)CC(=O)N1CCCn1ccnc1 (stereo not drawn)	none (no result: NR2E3 ag-1, GASC-1 inh, NR2E3 ag-2)
CCCCC#Cc1ccccc1COC[B-](F)(F)F	none (no result: NR2E3 ag-1, GASC-1 inh, NR2E3 ag-2)
COc1ccc(CNc2nn3c(-c4cccc(C(=O)N(C)C)c4)cnc3s2)cc1	none (no result: NR2E3 ag-1, GASC-1 inh)
